Measured values from ChEMBL document CHEMBL1129476, “In vivo activity and hydrophobicity of cytostatic aziridinyl quinones” (J Med Chem, 1996).

Assays:
[1] = Partition coefficient (logP); type: physicochemical; details: octanol/water
How it was run: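 Micro shake-flask: buffered aqueous compound solution (pH 6.50) shaken with an equal volume of water-saturated 1-octanol at room temperature, 3 × 120 s. Centrifuged 14000g, 15 min. Aqueous phase analysed by RP-HPLC against the unshaken solution (methanol 30, 50 or 70 wt%, 1.0 mL/min, UV 254 nm). Run in duplicate, or quadruplicate if needed.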

[2] = E1/2 for the half-wave potential at pH=7.0 in V57; type: ADME
[3] = Electrochemically observed pKa (pKred) of aziridines; type: physicochemical; details: read-out: pKred
[4] = test system: L1210; experiment: log 1/D125 for the dose (mmol/kg) to give 125%T/C ratio (L1210) in vivo; type: functional, Mus musculus
[5] = test system: B16; experiment: log 1/D125 or the dose (mmol/kg) to give 125%T/C ratio (B16) in vivo; type: functional, Mus musculus
[6] = HPLC capacity factor (logK); type: ADME
[7] = test system: Fungi; experiment: log 1/MIC for fungi in mmol/L; type: functional
[8] = Observed rate of hydrolysis (logKobs) (pH=4.0); type: ADME
How it was run: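 Hydrolysis followed by cyclic voltammetry at 20 °C in deaerated 0.1 M acetate buffers (pH 5.0–3.5) or 0.02 M NaH2PO4 (pH 3.5, 3.0), ionic strength 0.1 M (NaNO3). Decrease of the parent cathodic peak tracked over time. Pseudo-first-order kobs from linear regression of log concentration versus time.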

[9] = log KGSH for the rate k of glutathione (GSH) consumption in 1/s; type: functional
[10] = log 1/anion production.; type: functional
[11] = log 1/LD50 for LD50 (mmol/kg); type: ADME
[12] = test system: L1210; experiment: log 1/ID75 for the in vitro clonogenic L1210 assay with ID75 in umol/L; type: functional, Mus musculus

CC1=CC(=O)C=CC1=O [Cresoquinone]
logP [1]: 0.73

C/N=C1C(O)=C(N2CC2C)/C(=N\C)C(O)=C\1N1CC1C (stereo not given)
E 1/2 [2]: -0.4
pKa [3]: 9.3
Log 1/D125 (L1210) (mM kg-1) [4]: 2.19
Log 1/D125 (mM kg-1) [5]: 2.33

O=C1C=C(N2CC=CC2)C(=O)c2ccccc21
Log K [6]: 0.896

O=C1C(F)=C(N2CC2)C(=O)C(F)=C1N1CC1
Log 1/MIC (mM L-1) [7]: 1.75
E 1/2 [2]: -0.087
pKa [3]: 7.2
Log Kobs [8]: -4.03
Log k GSH (s-1) [9]: -2.21
Log 1/conc (mM min-1 L-1) [10]: 1.72

CC1=C(N2CC2)C(=O)C(CCO)=C(N2CC2)C1=O
Log 1/MIC (mM L-1) [7]: 0.44
Log 1/LD50 (mM kg-1) [11]: 1.39
Log 1/ID75 (uM L-1) [12]: 1.51
pKa [3]: 8.6
Log 1/D125 (L1210) (mM kg-1) [4]: 3.37
Log 1/D125 (mM kg-1) [5]: 3.6
logP [1]: 0.18
Log Kobs [8]: -4
Log 1/conc (mM min-1 L-1) [10]: 0.95

CC1=C(C)C(=O)C(N2CC=CC2)=CC1=O
Log 1/MIC (mM L-1) [7]: -0.17
Log 1/ID75 (uM L-1) [12]: -0.71
E 1/2 [2]: -0.311

NC1=C(Cl)C(=O)c2ccccc2C1=O
Log K [6]: 0.259

CN(C)C1=CC(=O)C(N(C)C)=CC1=O
Log K [6]: -0.004

C/N=C1C=C(O)/C(=N/C)C=C/1O
logP [1]: 0.34
Log K [6]: -0.611

O=C1C=C(Br)C(=O)c2ccccc21 [2-Bromo-1,4-naphthoquinone]
Log K [6]: 0.748

O=C1C=C(N2CC2)C(=O)c2ccccc21
Log K [6]: 0.346

CC1CN1C1=C(Br)C(=O)C(N2CC2C)=C(Br)C1=O (stereo not given)
Log 1/MIC (mM L-1) [7]: 1.28
Log 1/ID75 (uM L-1) [12]: 0.77
Log Kobs [8]: -3.45
Log 1/conc (mM min-1 L-1) [10]: 2.8

CN(C)C1=CC(=O)c2ccccc2C1=O
Log K [6]: 0.591

COC1=C(N2CC2)C(=O)C(OC)=C(N2CC2)C1=O
Log 1/ID75 (uM L-1) [12]: 0.15
E 1/2 [2]: -0.179
pKa [3]: 8
Log 1/D125 (L1210) (mM kg-1) [4]: 2.38
Log 1/D125 (mM kg-1) [5]: 3.53
Log Kobs [8]: -3.26

O=C1C=CC(=O)C=C1 [BENZOQUINONE]
Log K [6]: -0.466

O=C1C=C(Cl)C(=O)c2ccccc21
logP [1]: 2.15
Log K [6]: 0.659

CC1CN1C1=C(F)C(=O)C(N2CC2C)=C(F)C1=O (stereo not given)
Log 1/MIC (mM L-1) [7]: 1.5
Log 1/LD50 (mM kg-1) [11]: 1.5
Log 1/ID75 (uM L-1) [12]: 1.49
E 1/2 [2]: -0.093
pKa [3]: 7.9
Log K [6]: 0.444
Log 1/conc (mM min-1 L-1) [10]: 1.77

O=C1C=C(N2CC=CC2)C(=O)C=C1N1CC=CC1
Log 1/MIC (mM L-1) [7]: -0.52
Log 1/ID75 (uM L-1) [12]: -1.62

CN(CCO)C1=C(N2CC2)C(=O)C(N(C)CCO)=C(N2CC2)C1=O
Log 1/ID75 (uM L-1) [12]: 0.09
E 1/2 [2]: -0.225
pKa [3]: 9.7

CC1CN1C1=CC(=O)c2ccccc2C1=O (stereo not given)
Log K [6]: 0.611

CC1CN1C1=C(N2CCCC2)C(=O)C(N2CC2C)=C(N2CCCC2)C1=O (stereo not given)
E 1/2 [2]: -0.303
pKa [3]: 11.1

CC1=CC(=O)C=C(C)C1=O
Log K [6]: 0.136

C/N=C1C(O)=C(N2CC2)/C(=N\C)C(O)=C\1N1CC1
Log 1/ID75 (uM L-1) [12]: 0.32
E 1/2 [2]: -0.415
pKa [3]: 8.5
Log 1/D125 (L1210) (mM kg-1) [4]: 2.49
Log 1/D125 (mM kg-1) [5]: 3.14
logP [1]: 0.13

CC1CN1C1=C(Cl)C(=O)C(N2CC2C)=C(Cl)C1=O (stereo not given)
Log 1/MIC (mM L-1) [7]: 1.16
E 1/2 [2]: -0.125
Log 1/D125 (L1210) (mM kg-1) [4]: 1.16
Log Kobs [8]: -4.15
Log 1/conc (mM min-1 L-1) [10]: 2.65

COC1=C(C)C(=O)C(N2CCCC2)=CC1=O
Log 1/MIC (mM L-1) [7]: -0.26
Log 1/ID75 (uM L-1) [12]: -1.66
E 1/2 [2]: -0.315

NC1=CC(=O)c2ccccc2C1=O
logP [1]: 1.88
Log K [6]: 0.129

OCC/N=C1C(O)=C(N2CC2)/C(=N\CCO)C(O)=C/1N1CC1
Log 1/ID75 (uM L-1) [12]: 0.42
E 1/2 [2]: -0.385
pKa [3]: 9.5
Log 1/D125 (L1210) (mM kg-1) [4]: 3.39
Log 1/D125 (mM kg-1) [5]: 3.94
Log Kobs [8]: -2.8

C/N=C1\C=C(O)c2ccccc2C1=O
logP [1]: 1.74
Log K [6]: 0.279

CC1=C(C)C(=O)C(N2CCCC2)=CC1=O
Log 1/MIC (mM L-1) [7]: -0.3
Log 1/ID75 (uM L-1) [12]: -1.7
E 1/2 [2]: -0.303

CC1CN1C1=CC(=O)C(N2CC2C)=CC1=O (stereo not given)
Log 1/MIC (mM L-1) [7]: 0.44
Log 1/LD50 (mM kg-1) [11]: 1.16
Log 1/ID75 (uM L-1) [12]: 1.03
E 1/2 [2]: -0.115
pKa [3]: 8.1
Log 1/D125 (L1210) (mM kg-1) [4]: 1.64
Log 1/D125 (mM kg-1) [5]: 2.12
Log K [6]: 0.152
Log Kobs [8]: -1.55
Log 1/conc (mM min-1 L-1) [10]: 1.75

O=C1/C(=N/CCO)C=C(O)c2ccccc21
logP [1]: 1.23
Log K [6]: -0.005

CC1=C(C)C(=O)C(C)=C(C)C1=O [DUROQUINONE]
logP [1]: 2.12
Log K [6]: 0.776

CC1CN1C1=C(F)C(=O)C(N2CC2C)=C(N2CC2C)C1=O (stereo not given)
Log 1/MIC (mM L-1) [7]: 1.18
Log 1/LD50 (mM kg-1) [11]: 1.45
Log 1/ID75 (uM L-1) [12]: 2.01
E 1/2 [2]: -0.195
pKa [3]: 8.2

O=C1C(Cl)=C(N2CC2)C(=O)C(Cl)=C1N1CC1
Log 1/MIC (mM L-1) [7]: 1.63
E 1/2 [2]: -0.133
Log Kobs [8]: -4.7
Log 1/conc (mM min-1 L-1) [10]: 2.74

O=C1C=C(N2CCCC2)C(=O)c2ccccc21
Log K [6]: 0.736

CCOC(=O)NC1=CC(=O)C(NC(=O)OCC)=CC1=O
Log 1/MIC (mM L-1) [7]: 0.85
Log 1/ID75 (uM L-1) [12]: 0.09

O=C1C(N2CCCC2)=C(N2CC2)C(=O)C(N2CCCC2)=C1N1CC1
E 1/2 [2]: -0.315
pKa [3]: 10.6
Log 1/D125 (L1210) (mM kg-1) [4]: 2.07
Log 1/D125 (mM kg-1) [5]: 2.4

CC1=C(N2CC2)C(=O)C(Br)=C(N2CC2)C1=O
Log 1/MIC (mM L-1) [7]: 1.45
Log 1/LD50 (mM kg-1) [11]: 1.44
Log 1/ID75 (uM L-1) [12]: 2.76
E 1/2 [2]: -0.185
pKa [3]: 8.7
Log 1/D125 (mM kg-1) [5]: 2.09
Log K [6]: 0.279
Log Kobs [8]: -4.45
Log 1/conc (mM min-1 L-1) [10]: 2.45

O=C1C=CC(=O)c2ccccc21 [NAPHTHOQUINONE]
Log K [6]: 0.299

CC1=CC(=O)c2ccccc2C1=O [MENADIONE]
Log K [6]: 0.607

NC1=C(N2CC2)C(=O)C(N)=C(N2CC2)C1=O
Log 1/ID75 (uM L-1) [12]: 1.16

CC1=C(N2CC2)C(=O)C(Cl)=C(N2CC2)C1=O
Log 1/ID75 (uM L-1) [12]: 2.41
E 1/2 [2]: -0.197
pKa [3]: 8.5
Log 1/D125 (L1210) (mM kg-1) [4]: 1.99
Log 1/D125 (mM kg-1) [5]: 2.68
Log K [6]: 0.2
Log Kobs [8]: -4.32
Log 1/conc (mM min-1 L-1) [10]: 2.42

CC1=C(N2CC2C)C(=O)C(C)=C(N2CC2C)C1=O (stereo not given)
Log 1/LD50 (mM kg-1) [11]: 1.4
E 1/2 [2]: -0.187
pKa [3]: 8.6
Log 1/D125 (L1210) (mM kg-1) [4]: 1.47
Log 1/D125 (mM kg-1) [5]: 2.27
Log Kobs [8]: -2.61

O=C1C=C(N2CCCC2)C(=O)C=C1N1CCCC1
Log 1/MIC (mM L-1) [7]: -0.38
Log 1/ID75 (uM L-1) [12]: -1.61
E 1/2 [2]: -0.439
Log K [6]: 0.587

O=C1C(N2CC2)=C(N2CC2)C(=O)C(N2CC2)=C1N1CC1
Log 1/MIC (mM L-1) [7]: 0.95
Log 1/ID75 (uM L-1) [12]: 0.9
E 1/2 [2]: -0.245
pKa [3]: 7.7
Log Kobs [8]: -3.7

CC1=C(N2C(C)C2C)C(=O)C(Br)=C(N2C(C)C2C)C1=O (stereo not given)
Log 1/LD50 (mM kg-1) [11]: 0.63
Log 1/D125 (L1210) (mM kg-1) [4]: 0.69
Log Kobs [8]: -1.15
